# Test results reported in ChEMBL document CHEMBL4052819 (2017).
# Calls of active or inactive are those of the source. The calls are words filed in the database; no cut-off is given here. Non-standard residues stand in square brackets, D forms with d. Residues, ends and D or L forms follow the SMILES beside them. Cha = N[C@@H](CC1CCCCC1)C(=O)O; Dab = NCC[C@H](N)C(=O)O
# Legend:
# Staphylococcus aureus [1] = experiment: Induction of cytoplasmic membrane damage in Staphylococcus aureus ATCC 29213 assessed as intracellular potassium ion release at 32 to 64 ug/ml by PBFI probe-based fluorescence assay; assay type: functional, cell-based
# How it was run: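 Mid-log cells washed and suspended in 5 mM HEPES pH 7.2 + 5 mM glucose. PBFI K+ probe added at final 2 μM, then compound at final 8–64 μg/mL; fluorescence read at ex 346/em 505 nm. Three independent experiments; change in fluorescence analysed by ANOVA with Tukey HSD.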
# Escherichia coli [2] = experiment: Antibacterial activity against polymyxin-resistant Escherichia coli UAMS-ECPR1 after 18 to 20 hrs by broth microdilution method; assay type: functional
# How it was run: (§1)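 Broth microdilution in tryptic soy broth: 2-fold dilutions mixed 1:1 with ~1.5 × 10^5 CFU/mL bacterial suspension in TSB, final 0.5–32 μg/mL, 37 °C for 18–20 h. MIC = lowest concentration with no visible growth. At least three independent experiments, one replicate each.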
# Klebsiella pneumoniae [3] = experiment: Bactericidal activity against Klebsiella pneumoniae ATCC 13883; assay type: functional; conditions: read-out: MBC99.9
# How it was run: (§2)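 MBC from MIC plates at end point: 50 μL from each well with no visible growth plated on tryptic soy agar and counted. MBC taken as lowest concentration giving ≥99.9% fall in viable count relative to initial inoculum. Three independent experiments, one replicate each.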
# Staphylococcus aureus [4] = experiment: Antibiofilm activity against methicillin-resistant Staphylococcus aureus LAC established catheter-associated biofilm model at 20 times MIC after 72 hrs relative to control; assay type: functional
# Klebsiella pneumoniae [5] = experiment: Antibacterial activity against carbapenem-resistant Klebsiella pneumoniae clinical isolate expressing beta-lactamase KPC after 18 to 20 hrs by broth microdilution method; assay type: functional; how it was run: as §1
# Enterococcus faecium [6] = experiment: Bactericidal activity against Enterococcus faecium ATCC 19434; assay type: functional; conditions: read-out: MBC99.9; how it was run: as §2
# Klebsiella pneumoniae [7] = experiment: Antibacterial activity against carbapenem-resistant Klebsiella pneumoniae clinical isolate expressing beta-lactamase NDM, OXA-181 after 18 to 20 hrs by broth microdilution method; assay type: functional; how it was run: as §1
# Pseudomonas aeruginosa [8] = experiment: Bactericidal activity against Pseudomonas aeruginosa ATCC 27853 at 32 ug/ml after 2 hrs by time-kill assay relative to control; assay type: functional
# How it was run: (§3)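 Time-kill at 8, 16 and 32 μg/mL; survivors counted on tryptic soy agar at 0, 2, 4, 6 and 24 h. Three independent experiments, one replicate each.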
# Staphylococcus aureus [9] = experiment: Bactericidal activity against methicillin-resistant Staphylococcus aureus ATCC 43300; assay type: functional; conditions: read-out: MBC99.9
# How it was run: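 MBC taken at the end of the MIC test: 50 μL from each well without visible growth plated on tryptic soy agar. MBC = lowest concentration giving ≥99.9% reduction in viable cells relative to the initial inoculum. Three independent experiments, one replicate each.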
# Escherichia coli [10] = experiment: Antibacterial activity against Escherichia coli ATCC 25922 in presence of 100% serum measured immediately post compound addition in serum by broth microdilution method; assay type: functional
# How it was run: (§4)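 Serum stability: compound added to 100% human serum at final 64 μg/mL, held at 37 °C, sampled at 0, 6, 12 and 24 h. […] Residual activity compared with untreated control.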
# Klebsiella pneumoniae [11] = experiment: Antibacterial activity against polymyxin-resistant Klebsiella pneumoniae AR 0109 after 18 to 20 hrs by broth microdilution method
# Escherichia coli [12] = experiment: Antibacterial activity against Escherichia coli ATCC 25922 in presence of 100% serum after 12 hrs by broth microdilution method; assay type: functional; conditions: ATCC 25922, 12 h; how it was run: as §4
# Enterococcus faecium [13] = experiment: Antibacterial activity against Enterococcus faecium ATCC 19434 after 18 to 20 hrs by broth microdilution method; assay type: functional
# How it was run: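 Broth microdilution in tryptic soy broth: 2-fold dilutions mixed 1:1 with ~1.5 × 10^5 CFU/mL inoculum, final 0.5–32 μg/mL; 37 °C, 18–20 h. MIC taken as lowest concentration giving no visible growth. At least three independent experiments, one replicate each.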
# Pseudomonas aeruginosa [14] = experiment: Bactericidal activity against Pseudomonas aeruginosa ATCC 27853 at 8 ug/ml after 24 hrs by time-kill assay; assay type: functional; how it was run: as §3
# Staphylococcus aureus [15] = experiment: Bactericidal activity against Staphylococcus aureus ATCC 29213 at 8 ug/ml after 24 hrs by time-kill assay; assay type: functional; how it was run: as §3
# Staphylococcus aureus [16] = experiment: Bactericidal activity against Staphylococcus aureus ATCC 29213; assay type: functional; conditions: read-out: MBC99.9; how it was run: as §2
# Staphylococcus aureus [17] = experiment: Induction of cytoplasmic membrane depolarization in Staphylococcus aureus ATCC 29213 at >= 16 ug/ml by DiSC3(5) probe-based fluorescence assay; assay type: functional
# How it was run: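 S. aureus ATCC 29213 grown in TSB at 37 °C with shaking (200 rpm) for ~5 h after 1/100 dilution of an overnight culture. Cells washed twice in 5 mM HEPES (pH 7.2) with 5 mM glucose and resuspended in the same buffer. Loaded with 0.5 μM DiSC3(5) for 15 min at room temperature, then 100 mM KCl added. Compound given at 8–64 μg/mL final. Fluorescence read at ex 622/em 670 nm. Three independent experiments, ANOVA with Tukey HSD.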
# Escherichia coli [18] = experiment: Antibacterial activity against carbapenem-resistant Escherichia coli clinical isolate expressing beta-lactamase KPC3, TEM1 after 18 to 20 hrs by broth microdilution method; assay type: functional; how it was run: as §1
# Escherichia coli [19] = experiment: Antibacterial activity against polymyxin-resistant Escherichia coli UAMS-ECPR2 after 18 to 20 hrs by broth microdilution method; assay type: functional; how it was run: as §1
# Staphylococcus aureus [20] = experiment: Bactericidal activity against Staphylococcus aureus ATCC 29213 at 32 ug/ml after 60 mins in presence of LTA; assay type: functional
# How it was run: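 S. aureus at ~10^6 CFU/mL mixed with S. aureus LTA (final 10, 25, 50 or 100 μg/mL), then compound at final 32 μg/mL. Incubated 37 °C, 200 rpm, 60 min; survivors counted on TSA. Four independent experiments, one replicate each.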
# Enterobacter cloacae = experiment: Antibacterial activity against carbapenem-resistant Enterobacter cloacae clinical isolate expressing beta-lactamase KPC-3, TEM1 after 18 to 20 hrs by broth microdilution method; assay type: functional; how it was run: as §1
# Escherichia coli [21] = experiment: Antibacterial activity against polymyxin-resistant Escherichia coli AR 0494 expressing mcr1 after 18 to 20 hrs by broth microdilution method; assay type: functional; how it was run: as §1
# Escherichia coli [22] = experiment: Antibacterial activity against Escherichia coli ATCC 25922 in presence of 100% serum after 24 hrs by broth microdilution method; assay type: functional; conditions: ATCC 25922, 24 h; how it was run: as §4
# Staphylococcus aureus [23] = experiment: Bactericidal activity against Staphylococcus aureus ATCC 29213 at 16 ug/ml after 4 hrs by time-kill assay relative to control; assay type: functional; how it was run: as §3
# Pseudomonas aeruginosa [24] = experiment: Antibiofilm activity against Pseudomonas aeruginosa ATCC 27853 established catheter-associated biofilm model at 40 times MIC after 72 hrs relative to control; assay type: functional
# Pseudomonas aeruginosa [25] = experiment: Bactericidal activity against Pseudomonas aeruginosa ATCC 27853 at 16 ug/ml after 2 hrs by time-kill assay relative to control; assay type: functional; how it was run: as §3
# Staphylococcus aureus [26] = experiment: Antibacterial activity against Staphylococcus aureus ATCC 29213 after 18 to 20 hrs in presence of 95% serum by broth microdilution method; assay type: functional
# How it was run: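 Same microdilution with human serum as medium: compound 2-fold diluted in 100% serum, mixed 1:1 with 90% serum holding ~1.5 × 10^5 CFU/mL, giving 95% serum and final 0.5–64 μg/mL. MIC read as no visible growth after incubation as for the broth test.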
smiles,measurement,setting,value
CC(C)C[C@H](NC(=O)[C@@H](Cc1ccccc1)NC(=O)[C@H](CCN)NC(=O)[C@H](Cc1ccccc1)NC(=O)[C@H](CCN)NC(=O)[C@@H](N)CC1CCCCC1)C(=O)N[C@@H](CCN)C(=O)N[C@H](CC(C)C)C(=O)N[C@@H](Cc1ccccc1)C(=O)N[C@@H](CO)C(N)=O (H-[Cha][Dab]F[Dab][dF]L[Dab][dL]FS-NH2),Activity,Staphylococcus aureus [1],Active
same,MIC,Escherichia coli [2],< 0.5 µg/mL
same,MBC,Klebsiella pneumoniae [3],4 µg/mL
same,Activity,Staphylococcus aureus [4],5 deltalog10CFU/ml
same,MIC,Klebsiella pneumoniae [5],1 to 2 µg/mL
same,MBC,Enterococcus faecium [6],16 µg/mL
same,MIC,Klebsiella pneumoniae [7],0.5 to 2 µg/mL
same,Activity,Pseudomonas aeruginosa [8],5.1 deltalog10CFU/ml
same,MBC,Staphylococcus aureus [9],8 µg/mL
same,MIC,Escherichia coli [10],4 to 8 µg/mL
same,MIC,Klebsiella pneumoniae [11],4 to 8 µg/mL
same,MIC,Escherichia coli [12],4 to 8 µg/mL
same,MIC,Enterococcus faecium [13],8 µg/mL
same,Activity,Pseudomonas aeruginosa [14],inactive
same,Activity,Staphylococcus aureus [15],inactive
same,MBC,Staphylococcus aureus [16],8 µg/mL
same,Activity,Staphylococcus aureus [17],Active
same,MIC,Escherichia coli [18],0.5 to 1 µg/mL
same,MIC,Escherichia coli [19],< 0.5 µg/mL
same,Activity,Staphylococcus aureus [20],inactive
same,MIC,Enterobacter cloacae,0.5 µg/mL
same,MIC,Escherichia coli [21],0.5 µg/mL
same,MIC,Escherichia coli [22],8 µg/mL
same,Activity,Staphylococcus aureus [23],3.1 deltalog10CFU/ml
same,Activity,Pseudomonas aeruginosa [24],2.6 deltalog10CFU/ml
same,Activity,Pseudomonas aeruginosa [25],3.7 deltalog10CFU/ml
same,MIC,Staphylococcus aureus [26],32 µg/mL
